Only some compounds are listed: those with a hit (about 2.9% of all), similar ones and a draw of the others.
PRMT1 FP inh: inhibitors of human PRMT1 | inhibition, % at 2.79 µM | AID 652257 | recombinant PRMT1, activity-based probe fluorescence polarization | hit rate 1.3% among 370,000 | Q99873;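 active means inhibition above about 21% made by adding two undisclosed values, limit read from the data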
HTRA1 inhibitor: inhibitors of human serine peptidase HTRA1; recombinant HTRA1, FP-rhodamine activity-based probe, fluorescence polarization; hit rate 0.5% among 340,000; inhibition, % at 5.96 µM; AID 504803; Q92743; in the data active means inhibition above about 36%;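 further: 0% = enzyme with DMSO and 100% = wells lacking enzyme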
Target sequence (Q92743 whole entry, looked up): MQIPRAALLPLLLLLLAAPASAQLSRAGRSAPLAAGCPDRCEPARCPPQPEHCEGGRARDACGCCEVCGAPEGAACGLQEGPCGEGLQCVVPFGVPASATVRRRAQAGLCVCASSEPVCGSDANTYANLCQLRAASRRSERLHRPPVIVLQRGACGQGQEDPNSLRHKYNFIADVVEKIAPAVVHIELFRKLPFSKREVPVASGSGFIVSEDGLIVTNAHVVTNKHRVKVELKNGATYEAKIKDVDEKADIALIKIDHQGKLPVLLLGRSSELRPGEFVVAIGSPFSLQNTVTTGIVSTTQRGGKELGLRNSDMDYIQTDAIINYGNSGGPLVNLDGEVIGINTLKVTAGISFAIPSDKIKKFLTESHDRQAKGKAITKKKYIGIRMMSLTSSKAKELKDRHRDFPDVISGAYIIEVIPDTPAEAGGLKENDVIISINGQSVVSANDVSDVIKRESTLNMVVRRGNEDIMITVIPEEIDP
mABHD4 FP: inhibitors of mouse ABHD4. hit rate 0.54% among 370,000. inhibition, % at 8.92 µM. purified mABHD4, FP-Rh probe fluorescence polarization. Q8VD66;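 active means inhibition exceeding the mean over every tested compound plus 3 SD, cut at about 30% in these data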;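 further: 0% = plate median of compound wells and 100% = S159A mutant with DMSO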
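Test system: mABHD4 protein | Buffer or medium: HEPES pH 7.0 buffer, 150 mM NaCl, 0.01% Pluronic F-127 | Probe or stimulus: FP-Rh fluorescent activity-based probe, added after compound pre-incubation | Timing: Pre-incubation 45 min, probe exposure 60 min, at 25 °C | Technique: Fluorescence polarization, excitation 525 nm, emission 598 nm, BODIPY TMR filters | Repeats: Single well per compound (singlicate)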
SIAE primary: human SIAE inhibition, primary screen; SIAE FP-Rh probe binding, fluorescence polarization; inhibition, % at 9.66 µM; hit rate 0.69% among 370,000;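 active means inhibition above a cutoff: mean of compounds within the control limits plus 3 SD of those, cut at about 17% in these data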;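 further: 0% = plate median of compound wells and 100% = probe without SIAE protein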
TCR CD3 inh: blocks the human TCR-CD3 interaction; TAMRA-labeled TCR probe fluorescence, biochemical; hit rate 0.37% among 360,000; inhibition, % at 9.4 µM; in the data active means inhibition above about 19%;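 further: recombinant mutant TCR 2C K166C tagged with TAMRA read by polarization; 0% = receptor in buffer alone and 100% = receptor with positive control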
PAD4 inh: blocks human protein arginine deiminase 4. hit rate 0.41% among 330,000. inhibition, % at 6.36 µM. recombinant PAD4, RCA probe fluorescence polarization. Q9UM07;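 active means percent inhibition above a cutoff equal to the mean of all tested compounds plus 3 SD, cut at about 15% in these data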;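 further: 0% = PAD4 with RCA probe and DMSO and 100% = probe without PAD4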
PRMT1 inh conf: confirmation of human PRMT1 inhibitors; AID 687036; inhibition, % at 2.79 µM; shares compounds with PRMT1 FP inh; hit rate 42% among 3,300; recombinant His-PRMT1, activity-based probe fluorescence polarization;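 active means mean inhibition across replicates above the hit cutoff derived for the earlier primary screen, cut at about 22% in these data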
Active calls of the source: *; . = no result given.

SMILES | PRMT1 FP inh | HTRA1 inhibitor | mABHD4 FP | SIAE primary | TCR CD3 inh | PAD4 inh | PRMT1 inh conf
CC[n+]1c(/C=C/Nc2ccccc2)sc2ccccc21 | 18 | -21 | -48 | -20 | -9 | -48 | .
O=C1CC(N2CCCCCC2)C(=O)N1c1ccc(F)cc1 (centres undefined) | 41* | 2 | 9 | 1 | -4 | -5 | 29*
Cc1cc(Cl)c(S(=O)(=O)Nc2ccc3c(c2)OCO3)cc1OCC(N)=O | 1 | 0 | 0 | -5 | 3 | 1 | .
C[C@H]1[C@@H](NC(=O)C(c2ccccc2)c2ccccc2)CC[C@@]23CCCN2C(=O)CCC[C@@H]13 | 0 | . | -3 | -3 | . | . | .
O=C1c2ccccc2C2Cc3nnccc3CN12 (centres undefined) | -2 | . | -4 | -6 | 5 | . | .
C=CCc1c(O)nc(SCC(=O)c2ccccc2)[nH]c1=O | 46* | 7 | 3 | 3 | 1 | -1 | 57*
FC(F)(F)c1cccc(NC(=S)NNC(=S)Nc2ccc(Cl)cc2)c1 | . | . | . | . | . | 3 | .
CC(C)[C@@H](CO)NC(=O)[C@H]1O[C@@H](n2cnc3c(N)ncnc32)[C@H](O)[C@@H]1O | -4 | . | 0 | 8 | -6 | . | .
O=C(NCc1ccccc1)[C@@H]1CCCN1C(=O)[C@H]1CCCN1C(=O)c1ccccc1F | 0 | . | 0 | -4 | -2 | . | .
CCC(C)(C)NC(=O)CN(CC1CCCO1)C(=O)CNS(=O)(=O)c1ccccc1 (centres undefined) | 1 | -5 | 3 | -3 | 0 | 0 | .
COc1ccc(N2C(=O)c3cccc4c(N(C)CCO)ccc(c34)C2=O)cc1 | 29* | 2 | 5 | -8 | 5 | . | 24*
CCOC(=O)c1ccc(N2C(=O)c3n[nH]c(-c4ccco4)c3C2c2cccc([N+](=O)[O-])c2)cc1 (centres undefined) | 60* | -110 | -31 | -16 | -2 | -5 | 1
COC(=O)[C@]12C[C@H](CC(=O)NCC34CC5CC(CC(C5)C3)C4)C(=O)N(Cc3ccco3)C1=C[C@H](C1CCCC1)O[C@@H]2C | -1 | . | 3 | 0 | . | . | .
Oc1c(Cl)cc(Cl)cc1C=Nc1ccc(N2CCOCC2)cc1 | 4 | 18 | 8 | 9 | -3 | -5 | .
CN(C)CCNc1ccc2ncn3c4ccc(O)cc4c(=O)c1c23 | 67* | 11 | 13 | 8 | -1 | . | 88*
O=c1oc2ccccc2c(O)c1CN1CCCCC1 | -4 | -17 | -5 | -8 | -6 | -2 | .
COc1ccccc1CCn1cnc(-c2ccc(OC)c(OC)c2)c1CC(C)C | -2 | . | 6 | 8 | -7 | . | .
COC(=O)c1cn(-c2ccc3c(c2)[C@@]2(CC(=O)N(C)C2c2ccccc2)C(=O)N3CC(C)C)nn1 (some centres undefined) | -1 | . | 1 | 0 | . | . | .
COc1ccccc1NC(=O)CSc1nccc(-c2ccco2)n1 | 32* | -8 | -8 | 8 | 4 | -2 | 7
O=S1(=O)c2ccc(N3CCN(Cc4ccccc4F)CC3)cc2Oc2ccccc2CN1Cc1cn(Cc2cccc(C(F)(F)F)c2)nn1 | -4 | . | -4 | 0 | . | . | .
O=[N+]([O-])c1c(Nc2cccc(O)c2)cc(Cl)c2nonc12 | 60* | 8 | 14 | -3 | 9 | 3 | 58*
Cc1cc(C(=O)CSc2nnc(-c3cccnc3)n2-c2ccccc2F)c(C)n1CC1CCCO1 (centres undefined) | 27* | 3 | -1 | 1 | 6 | 3 | 8
CC(C)N1CCc2c(sc(NC(=O)C(F)F)c2-c2nc3ccccc3s2)C1 | 29* | . | 6 | -1 | . | . | 5
Cc1nn(-c2ccccc2)c(C)c1/C=N\N1CCN(Cc2ccccc2Cl)CC1 | 2 | . | 6 | 1 | . | . | .
CCN1CCN(Cc2c(O)ccc3c2O/C(=C\c2ccccc2)C3=O)CC1 | 14 | 7 | 1 | -4 | 6 | 0 | .
SMILES | PRMT1 FP inh | HTRA1 inhibitor | mABHD4 FP | SIAE primary | TCR CD3 inh | PAD4 inh | PRMT1 inh conf
CCN1CCN(Cc2ccc(NC(=O)c3cccc(-c4ccc5nc(NC(=O)C6CC6)sc5n4)c3)cc2C(F)(F)F)CC1 | 3 | . | -29 | -79 | 8 | . | .
CCOc1ccc(NC(=O)c2cc3ccccc3cc2OC)cc1 | 1 | -28 | -6 | 0 | 9 | 3 | .
CCCCCn1nnnc1C1(C)CSCC(=O)N1Cc1ccco1 (centres undefined) | -3 | . | 4 | 0 | . | . | .
CCOC(=O)CC(=O)CSCC(=O)Nc1ccc(C)cc1 | 40* | 5 | -4 | -7 | 1 | -5 | 32*
CCCN1CCCCC(NC(=O)c2ccc(Cl)cc2Cl)C1=O (centres undefined) | -5 | . | -3 | 0 | 6 | . | .
COc1ccc(S[C@]2(C(=O)N3CCOCC3)CC(=O)N(c3ccccc3)[C@@H]2c2ccc(OC)cc2)cc1 | 6 | . | 5 | 1 | . | . | .
CCOC(=O)CSC(=S)NC(=O)c1ccc(OC)cc1 | 27* | -2 | 6 | -4 | -4 | 5 | 100*
CCN(CC)S(=O)(=O)c1ccc(C(=O)NCc2n[nH]c(=S)n2-c2ccc(Cl)c(Cl)c2)cc1 | 28* | -5 | -1 | 7 | 4 | -10 | 2
C[C@H](O)[C@@H]1CN2CCc3ccc(N4CCOCC4)cc3[C@@H]2C[C@@H]1N(C)C(=O)c1cccc(Cl)c1 | -1 | . | 3 | 7 | . | . | .
CC1(C)CC2CN(Cc3ccccc3)S(=O)(=O)N2C1 (centres undefined) | 2 | . | -4 | 6 | . | . | .
COc1ccc2sc(SCCCS(=O)(=O)O)[n+](CCCS(=O)(=O)[O-])c2c1 | 58* | 0 | 4 | 2 | -5 | -1 | 59*
COc1ccc(Cl)cc1NC(=O)CSc1sc2c(O)cc(=O)[nH]c2c1C#N | 29* | -44 | -11 | -56 | 9 | -13 | 3
Cc1ccc(N2C(=O)CS/C2=N\C(=S)Nc2ccccc2)cc1 | 28* | . | -16 | -3 | -6 | -12 | 3
CN(CCCOC(=O)c1cc2ccccc2o1)C1CN(Cc2cn(Cc3ccccc3C(F)(F)F)nn2)S(=O)(=O)C1 (centres undefined) | 0 | . | -1 | -3 | . | . | .
COC(=O)C1CN(C2CCCC2)CCS(=O)(=O)N1Cc1ccc(Cl)cc1 (centres undefined) | 1 | . | 2 | -7 | . | . | .
Cc1cc(C)c2c(=O)n(CC(=O)Nc3cccc(Cl)c3C)sc2n1 | 97* | 3 | 11 | 6 | 2 | 1 | 92*
CC(C)[C@@H](C)/C=C/[C@@H](C)[C@H]1CC[C@@H]2[C@]1(C)CCC1[C@]23C=C[C@]2(C[C@@H](O)CC[C@]12C)N(c1cnccn1)O3 (some centres undefined) | -2 | . | -7 | . | -1 | . | .
COc1ccc(OC)c(/C=N/NC(=O)c2cc3c(OC)cc(OC)cc3[nH]2)c1 | 2 | -6 | 3 | 7 | 3 | 2 | .
CC1=CC(=O)C(C2CCCCC2)=C/C1=N\OS(=O)(=O)c1ccccc1 | 51* | . | 11 | 3 | . | . | 13
COc1ccc(CC(=O)NCc2ccc3c(c2)cc(C)n3C)cc1OC | 1 | 8 | 1 | 8 | 8 | -7 | .
C=CCn1c(CSc2ccccc2[N+](=O)[O-])n[nH]c1=S | 25* | 9 | 9 | 14 | 8 | -2 | 5

Assay outcomes deposited in PubChem BioAssay by The Scripps Research Institute Molecular Screening Center.
